Results from ChEMBL document CHEMBL1145196, “Medicinal chemistry driven approaches toward novel and selective serotonin 5-HT6 receptor ligands” (J Med Chem, 2005).

Columns and labels:
[1] = target: T1, 5-hydroxytryptamine receptor 6 (Homo sapiens, UniProt P50406); experiment: Antagonist activity against cAMP accumulation in C6 cells expressing 5-hydroxytryptamine 6 receptor; assay type: functional, cell-based; conditions: Rattus norvegicus, filed as antagonist
Summary of the method: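 C6 cells detached with trypsin 2 h before assay, seeded ~50 000 cells/well. Compounds added with or without forskolin for 30 min. Data are means of at least three separate experiments.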

[2] = target: T1, 5-hydroxytryptamine receptor 6; experiment: Inhibition of [3H]LSD binding to human 5-hydroxytryptamine 6 receptor expressed in HEK293 cells; assay type: cell-based
Summary of the method: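 Bound ligand collected on polyethylenimine-pretreated glass fiber filters, washed with 50 mM Tris Cl pH 7.4, counted by liquid scintillation. Nonspecific binding defined with 100 µM serotonin. Competition data fitted by LIGAND; triplicate determinations per point.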

[3] = target: T1, 5-hydroxytryptamine receptor 6; experiment: Partial agonist activity against cAMP accumulation in C6 cells expressing 5-hydroxytryptamine 6 receptor; assay type: functional, cell-based; conditions: Rattus norvegicus, filed as partial agonist
[4] = target: T1, 5-hydroxytryptamine receptor 6; experiment: Agonist activity against cAMP accumulation in C6 cells expressing 5-hydroxytryptamine 6 receptor; assay type: functional, cell-based; conditions: Rattus norvegicus, filed as agonist
[5] = target: T1, 5-hydroxytryptamine receptor 6; experiment: Binding affinity for human 5-hydroxytryptamine 6 receptor

T1 sequence (P50406 whole entry): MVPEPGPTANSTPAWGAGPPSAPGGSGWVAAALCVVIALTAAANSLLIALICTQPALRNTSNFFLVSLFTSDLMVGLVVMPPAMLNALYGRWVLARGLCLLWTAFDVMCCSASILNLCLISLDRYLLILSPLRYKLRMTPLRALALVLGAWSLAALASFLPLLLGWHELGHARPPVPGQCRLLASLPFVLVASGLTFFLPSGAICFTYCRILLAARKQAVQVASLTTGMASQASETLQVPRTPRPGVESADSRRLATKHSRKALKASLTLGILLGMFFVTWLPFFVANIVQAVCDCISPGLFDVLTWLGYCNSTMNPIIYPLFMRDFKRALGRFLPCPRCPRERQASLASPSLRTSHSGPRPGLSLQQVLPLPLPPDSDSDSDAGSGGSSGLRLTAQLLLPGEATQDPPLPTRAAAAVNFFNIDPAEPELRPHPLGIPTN

Structure (SMILES)	Activity [1]	Ki [2]	also measured
O=S(=O)(Nc1ccc2c(ccn2CCN2CCCC2)c1)c1c(Cl)nc2sccn12	Antagonist	9.8 nM	–
O=C1OCc2ccccc2N1C1CCN(S(=O)(=O)c2csc3ccccc23)CC1	Antagonist	126 nM	–
O=C1OCc2ccccc2N1C1CCN(S(=O)(=O)c2cccc3cccnc23)CC1	Antagonist	–	–
CCN(CC)CCCc1c[nH]c2ccc(NS(=O)(=O)c3ccc4ccccc4c3)cc12	Antagonist	163 nM	–
CNc1cc(NS(=O)(=O)c2ccc(N)cc2)nc(NC)n1	–	44.7 nM	–
Cc1cc2cc(NS(=O)(=O)c3ccc4ccccc4c3)ccc2n1CCN(C)C	Antagonist	85.8 nM	–
CN(C)CCc1c[nH]c2ccc(NS(=O)(=O)c3c(Cl)nc4sccn34)cc12	–	–	Activity [3]: Partial agonist
CN1CCC(c2c[nH]c3ccc(NS(=O)(=O)c4cccc5c(Cl)cccc45)cc23)CC1	Antagonist	9.6 nM	–
Cc1c(S(=O)(=O)Nc2ccc3[nH]cc(CCN(C)C)c3c2)sc2ccc(Cl)cc12	–	0.1 nM	Activity [4]: Agonist
O=S(=O)(Nc1ccc2ccn(CCN3CCCC3)c2c1)c1c(Cl)nc2sccn12	Antagonist	52.2 nM	–
CN(C)C(=O)C(=O)c1c[nH]c2ccc(NS(=O)(=O)c3c(Cl)nc4sccn34)cc12	Antagonist	–	–
O=S(=O)(Nc1ccc2[nH]cc(CCN3CCCC3)c2c1)c1ccc2ccccc2c1	–	4.3 nM	Activity [3]: Partial agonist
CCN(CC)CCn1ccc2cc(NS(=O)(=O)c3ccc4ccccc4c3)ccc21	Antagonist	140 nM	–
CCN(CC)CCc1c[nH]c2ccc(NS(=O)(=O)c3ccc4ccccc4c3)cc12	–	40.8 nM	–
CN1CC=C(c2cn(S(=O)(=O)c3cccc4ccccc34)c3ccc(F)cc23)CC1	–	–	Ki [5]: < 50 nM
CNc1cc(NS(=O)(=O)c2ccc(N)cc2)cc(NC)n1	–	14.8 nM	–
O=S(=O)(Nc1ccc2ccn(CCN3CCCC3)c2c1)c1ccc2ccccc2c1	Antagonist	101 nM	–
CN(C)CCn1ccc2cc(NS(=O)(=O)c3ccc4ccccc4c3)ccc21	Antagonist	57.7 nM	–
Cc1cc2cc(NS(=O)(=O)c3c(Cl)nc4sccn34)ccc2n1CCN(C)C	Antagonist	74.6 nM	–
CN(C)CCn1ccc2c(NS(=O)(=O)c3ccc4ccccc4c3)cccc21	Antagonist	14.9 nM	–
CCN(CC)C(=O)C(=O)c1c[nH]c2ccc(NS(=O)(=O)c3cccc4cccnc34)cc12	–	> 1000 nM	–
CN1CCN(C2Cc3ccccc3Sc3ccc(Cl)cc32)CC1 (centres undefined) [CLOROTEPINE]	–	–	Ki [5]: < 50 nM
Cc1c(S(=O)(=O)Nc2ccc3[nH]cc(CCN4CCCC4)c3c2)sc2ccc(Cl)cc12	–	4 nM	Activity [3]: Partial agonist

Structure (SMILES)	Activity [1]	Ki [2]	also measured
Cc1cccc2c1N(C1CCN(S(=O)(=O)c3cccc4cccnc34)CC1)C(=O)OC2	Antagonist	–	–
CCc1[nH]c2ccc(OC)cc2c1CCN(C)C	–	–	Ki [5]: < 50 nM
Cc1c(S(=O)(=O)Nc2ccc3[nH]cc(C(=O)C(=O)N(C)C)c3c2)sc2ccc(Cl)cc12	–	> 1000 nM	–
CN1CCN(C2=Nc3ccccc3Oc3ccc(Cl)cc32)CC1 [LOXAPINE]	–	–	Ki [5]: < 50 nM
COc1ccc2c(c1)c(CCN(C)C)cn2S(=O)(=O)c1ccccc1	–	–	Ki [5]: < 50 nM
CCN(CC)C(=O)C(=O)c1c[nH]c2ccc(NS(=O)(=O)c3cccc4ccccc34)cc12	–	> 1000 nM	–
Cc1c(S(=O)(=O)Nc2cccc3c2cc(C)n3CCN(C)C)sc2ccc(Cl)cc12	Antagonist	57.7 nM	–
Cc1cc2cc(NS(=O)(=O)c3cccc4ccccc34)ccc2n1CCN(C)C	Antagonist	124 nM	–
COc1ccc(Br)cc1S(=O)(=O)N1CCC(N2C(=O)OCc3cccc(C)c32)CC1	–	> 1000 nM	–
CC(C)C[C@H]1C(=O)N2CCC[C@H]2[C@]2(O)O[C@](NC(=O)[C@@H]3C=C4c5cccc6[nH]c(Br)c(c56)C[C@H]4N(C)C3)(C(C)C)C(=O)N12 [BROMOCRIPTINE]	–	–	Ki [5]: < 50 nM
CCCN(CCC)CCc1c[nH]c2ccc(NS(=O)(=O)c3ccc4ccccc4c3)cc12	–	3.9 nM	Activity [3]: Partial agonist
O=S(=O)(Nc1ccc2[nH]cc(CCN3CCOCC3)c2c1)c1ccc2ccccc2c1	Antagonist	132 nM	–
Cc1c(S(=O)(=O)Nc2ccc3[nH]cc(CCN4CCOCC4)c3c2)sc2ccc(Cl)cc12	Antagonist	15.1 nM	–
Cc1c(S(=O)(=O)Nc2ccc3[nH]cc(CN(C)C)c3c2)sc2ccc(Cl)cc12	Antagonist	5.3 nM	–
OCCN1CCN(CCCN2c3ccccc3Sc3ccc(C(F)(F)F)cc32)CC1 [FLUPHENAZINE]	–	–	Ki [5]: < 50 nM
O=S(=O)(CCc1cccc2ccccc12)Nc1ccc2ccn(CCN3CCCC3)c2c1	Antagonist	195 nM	–
CCCN(CCC)CCc1c[nH]c2ccc(NS(=O)(=O)c3sc4ccc(Cl)cc4c3C)cc12	–	0.5 nM	Activity [3]: Partial agonist
CN(C)CCn1ccc2cc(NS(=O)(=O)Cc3ccccc3)ccc21	–	> 1000 nM	–
Cc1cccc2c1N(C1CCN(S(=O)(=O)c3csc4ccccc34)CC1)C(=O)OC2	Antagonist	124 nM	–
O=S(=O)(Nc1ccc2c(ccn2CCCN2CCCCC2)c1)c1c(Cl)nc2sccn12	–	> 1000 nM	–
CCN(CC)CCn1ccc2cc(NS(=O)(=O)c3c(Cl)nc4sccn34)ccc21	Antagonist	97.3 nM	–
CN(C)CCn1ccc2ccc(NS(=O)(=O)c3ccc4ccccc4c3)cc21	Antagonist	–	–
CCN(CC)CCn1ccc2cc(NS(=O)(=O)c3cccc4ccccc34)ccc21	Antagonist	116 nM	–

Structure (SMILES)	Activity [1]	Ki [2]	also measured
CN(C)CCn1ccc2c(NS(=O)(=O)c3cccc4ccccc34)cccc21	Antagonist	64.7 nM	–
O=S(=O)(Nc1ccc2c(ccn2CCN2CCCCC2)c1)c1c(Cl)nc2sccn12	Antagonist	31.4 nM	–
Cc1c(S(=O)(=O)Nc2ccc3[nH]cc(C4CCN(C)CC4)c3c2)sc2ccc(Cl)cc12	Antagonist	1 nM	–
CCN(CC)CCc1c[nH]c2ccc(NS(=O)(=O)c3cccc4c(Cl)cccc34)cc12	–	3.3 nM	Activity [3]: Partial agonist
CN(C)CCc1c[nH]c2ccc(NS(=O)(=O)c3ccc4c(Cl)cccc4c3)cc12	Antagonist	0.2 nM	–
O=S(=O)(Nc1ccc2[nH]cc(CCN3CCCC3)c2c1)c1cccc2ccccc12	Antagonist	4.5 nM	–
CN1CCC(c2c[nH]c3ccc(NS(=O)(=O)c4cccc5ccccc45)cc23)CC1	Antagonist	–	–
CCCCN(CCCC)CCc1c[nH]c2ccc(NS(=O)(=O)c3cccc4ccccc34)cc12	Antagonist	7.2 nM	–
O=C1OCc2ccccc2N1C1CCN(S(=O)(=O)c2cccc3ccccc23)CC1	Antagonist	–	–
Cc1c(S(=O)(=O)Nc2ccc3ccn(CCN4CCCC4)c3c2)sc2ccc(Cl)cc12	Antagonist	109 nM	–
Cc1cccc2c1N(C1CCN(S(=O)(=O)c3cccc4c(N(C)C)cccc34)CC1)C(=O)OC2	Antagonist	336 nM	–
CCN(CC)CCc1c[nH]c2ccc(NS(=O)(=O)c3cc(Cl)cc(Cl)c3)cc12	–	–	Activity [3]: Partial agonist
COc1ccc(OC)c(S(=O)(=O)N2CCC(N3C(=O)OCc4cccc(C)c43)CC2)c1	Antagonist	131 nM	–
O=S(=O)(Nc1ccc2[nH]cc(CCN3CCOCC3)c2c1)c1cccc2ccccc12	Antagonist	163 nM	–
CN(C)CCc1c[nH]c2ccc(NS(=O)(=O)c3ccc(-c4ccccc4)cc3)cc12	–	0.4 nM	Activity [4]: Agonist
CN(C)CCn1ccc2cc(NS(=O)(=O)c3c(Cl)nc4sccn34)ccc21	Antagonist	–	–
CCN(CC)CCc1c[nH]c2ccc(NS(=O)(=O)c3ccc(-c4ccccc4)cc3)cc12	–	–	Activity [4]: Agonist
Cc1c(S(=O)(=O)Nc2ccc3cc(C)n(CCN(C)C)c3c2)sc2ccc(Cl)cc12	–	> 1000 nM	–
O=S(=O)(Nc1ccc2ccn(CCN3CCCC3)c2c1)c1cccc2ccccc12	Antagonist	18.6 nM	–
CCN(CC)C(=O)C(=O)c1c[nH]c2ccc(NS(=O)(=O)c3c(Cl)nc4sccn34)cc12	Antagonist	–	–
CCN(CC)CCc1c[nH]c2ccc(NS(=O)(=O)c3sc4ccc(Cl)cc4c3C)cc12	–	0.3 nM	Activity [4]: Agonist
Cc1c(S(=O)(=O)Nc2ccc3ccn(CCN(C)C)c3c2)sc2ccc(Cl)cc12	–	–	Activity [3]: Partial agonist
CN(C)CCc1c[nH]c2ccc(NS(=O)(=O)c3cccc4ccccc34)cc12	–	0.8 nM	Activity [3]: Partial agonist
